In brackets after ≈: the same amount, converted by molar mass.
What was measured:
K562 [1] = assay: Cytostatic activity against chronic myelogenous leukemia cells (K-562) based on its ability to inhibit [3H]thymidine incorporation; type: functional, cell-based; details: Homo sapiens
Summary of the method: (§1)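 K-562 chronic myelogenous leukemia cells; cytostatic effect read as inhibition of [3H]thymidine incorporation. Reported as percent inhibition at 10 μg/mL, with EC50 derived only for the more toxic compounds.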

[2] = Selectivity Index, SI = IC50:MIC.ND means not determined.; type: functional
[3] = system: Mycobacterium tuberculosis; assay: Percent inhibition of Mycobacterium tuberculosis H37Rv at 6.25 µg/ml concentration in BACTEC 12B medium using microplate alamar blue assay; type: functional
Summary of the method: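 Primary screen at single concentration 6.25 μg/mL against M. tuberculosis H37Rv (ATCC 27294) in BACTEC 12B medium, read by microplate alamar blue assay; fluorescent compounds instead tested in BACTEC 460 radiometric system. Percent growth inhibition reported.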

K562 [4] = assay: Cytostatic activity against chronic myelogenous leukemia cells (K-562) based on its ability to inhibit [3H]thymidine incorporation.; type: functional, cell-based; details: Homo sapiens; summary of the method: as §1
[5] = system: Mycobacterium tuberculosis; assay: Antibacterial activity against Mycobacterium tuberculosis H37Rv in BACTEC 12B medium using microplate alamar blue assay; type: functional
Summary of the method: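 MIC against M. tuberculosis H37Rv (ATCC 27294) by microplate alamar blue assay (MABA) in BACTEC 12B medium; compounds reaching ≥90% inhibition in the primary screen were re-tested at lower concentrations. MIC defined as minimum concentration giving 90% inhibition of growth; rifampin reference.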

[6] = system: Mycobacterium tuberculosis; assay: Concentration effecting 90% reduction of Mycobacterium tuberculosis strain Erdman, growth in monolayers of mouse bone marrow macrophages after 7 days; type: functional; details: 168 h
Lacticaseibacillus casei = assay: Minimum Inhibitory Concentration against drug-resistant strain of Lactobacillus casei; type: functional
[7] = system: Mycobacterium tuberculosis; assay: Concentration effecting 99% reduction of Mycobacterium tuberculosis strain Erdman, growth in monolayers of mouse bone marrow macrophages after 7 days; type: functional; details: 168 h
Vero = assay: Minimum inhibitory concentration for testing cytotoxicity in VERO cells; type: functional, cell-based; details: Chlorocebus sabaeus
Summary of the method: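 VERO cells exposed 72 h to compound at concentrations up to 62.5 μg/mL. Viability read by cellular MTT conversion to formazan, and an IC50 was derived.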

K562 [8] = assay: Cytostatic activity against chronic myelogenous leukemia cells (K-562) based on its ability to inhibit [3H]thymidine incorporation (at 1.0 g/ml); type: functional, cell-based; details: Homo sapiens
Summary of the method: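 K-562 leukemia cells; inhibition of [3H]thymidine incorporation measured at 1.00 μg/mL instead of the usual 10 μg/mL because of low compound solubility.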

Question: What does the source list for `c1ccc(Cn2cnc3c(-c4ccco4)ncnc32)cc1` [9-BENZYL-6-(FURAN-2-YL)-9H-PURINE]?
Answer: IC50 (K562 [1]): 59 µg/mL (≈ 214 µM); Selectivity index [2]: 2.7

Question: For `OC[C@H]1O[C@@H](n2cnc3c(-c4ccccc4)ncnc32)[C@H](O)[C@@H]1O`, which IC50 (K562 [1]) is on record?
Answer: Its IC50 is 99 µg/mL (≈ 302 µM).

Question: For `OC[C@H]1OC(n2cnc3c(-c4ccco4)ncnc32)[C@H](O)[C@@H]1O` (stereo partly drawn), which Inhibition [3] is on record?
Answer: Its Inhibition is 0%.

Question: What does the source list for `OC[C@H]1OC(n2cnc3c(-c4ccco4)nc(Cl)nc32)[C@H](O)[C@@H]1O` (stereo partly drawn)?
Answer: IC50 (K562 [4]): 100 µg/mL (≈ 283 µM); Inhibition [3]: 7%

Question: For `c1ccc(-c2ncnc3c2ncn3C2CCOCC2)cc1`, which IC50 (K562 [1]) is on record?
Answer: Its IC50 is under 10 µg/mL.

Question: With `C=CCn1cnc2c(-c3ccco3)ncnc21` as the compound, how does the IC50 (K562 [1]) read?
Answer: The IC50 was 11 µg/mL (≈ 48.6 µM).

Question: Which MIC [5] does the source give for `CO[C@H]1/C=C/O[C@@]2(C)Oc3c(C)c(O)c4c(O)c(c(/C=N/N5CCN(C)CC5)c(O)c4c3C2=O)NC(=O)/C(C)=C\C=C\[C@H](C)[C@H](O)[C@@H](C)[C@@H](O)[C@@H](C)[C@H](OC(C)=O)[C@@H]1C` [RIFAMPIN] here?
Answer: Its MIC is 0.25 µg/mL (≈ 0.304 µM).

Question: For `Clc1nc(-c2ccccc2)c2ncn(Cc3ccccc3)c2n1`, which IC50 (K562 [4]) is on record?
Answer: The IC50 was 76 µg/mL (≈ 237 µM).

Question: Which results are given for `Clc1nc(-c2ccco2)c2ncn(Cc3ccccc3)c2n1`?
Answer: EC90 [6]: 0.038 µg/mL (≈ 0.122 µM); IC50 (K562 [4]): 27 µg/mL (≈ 86.9 µM); MIC (Lacticaseibacillus casei): > 10 µg/mL; EC99 [7]: 8.46 µg/mL

Question: With `Cn1cnc2c(-c3ccco3)ncnc21` as the compound, how does the IC50 (K562 [1]) read?
Answer: The IC50 was under 10 µg/mL.

Question: Which IC50 (K562 [1]) does the source give for `c1csc(-c2[nH]cnc3ncnc2-3)c1` here?
Answer: The IC50 was under 10 µg/mL.

Question: With `CC(=O)OC[C@H]1O[C@@H](Cn2cnc3c(-c4ccccc4)ncnc32)[C@H](OC(C)=O)[C@@H]1OC(C)=O` as the compound, how does the Inhibition [3] read?
Answer: Its Inhibition is 4%.

Question: With `c1coc(-c2ncnc3c2ncn3CC2CCCCC2)c1` as the compound, how does the IC50 (K562 [1]) read?
Answer: Its IC50 is 60 µg/mL (≈ 213 µM).

Question: For `c1ccc(Cn2cnc3c(-c4cccs4)ncnc32)cc1`, which IC50 (Vero) is on record?
Answer: The IC50 was over 10 µg/mL.

Question: And the IC50 (K562 [8])?
Answer: The IC50 was under 10 µg/mL.

Question: And the Selectivity index [2]?
Answer: The Selectivity index was over 1.6.

Question: Which IC50 (K562 [8]) does the source give for `c1ccc(Cn2cnc3c(-c4ccccc4)ncnc32)cc1` here?
Answer: Its IC50 is under 10 µg/mL.

Question: With `c1ccc(CCn2cnc3c(-c4ccco4)ncnc32)cc1` as the compound, how does the IC50 (K562 [1]) read?
Answer: The IC50 was 53 µg/mL (≈ 183 µM).

From ChEMBL document CHEMBL1135898, “Synthesis and antimycobacterial activity of 6-arylpurines: the requirements for the N-9 substituent in active antimycobacterial purines” (J Med Chem, 2002)
